Measurements taken from PMC3411050 (The Journal of Biological Chemistry, 2012).
Where two headings read alike, the source gives them in different places. Where no end group is shown, it is not given here.

Assays:
T. californica nAChR [1] = biological target: T1, T. californica nAChR (Tetronarce californica, UniProt P02710+P02712+P02714+P02718); settings: read-out: IC50, inhibition of α-bungarotoxin binding; cited from earlier work
Human α7 nAChR [2] = biological target: T2, Human α7 nAChR (Homo sapiens, UniProt P36544); settings: read-out: IC50, inhibition of α-bungarotoxin binding; cited from earlier work
T2 sequence (P36544 23-502): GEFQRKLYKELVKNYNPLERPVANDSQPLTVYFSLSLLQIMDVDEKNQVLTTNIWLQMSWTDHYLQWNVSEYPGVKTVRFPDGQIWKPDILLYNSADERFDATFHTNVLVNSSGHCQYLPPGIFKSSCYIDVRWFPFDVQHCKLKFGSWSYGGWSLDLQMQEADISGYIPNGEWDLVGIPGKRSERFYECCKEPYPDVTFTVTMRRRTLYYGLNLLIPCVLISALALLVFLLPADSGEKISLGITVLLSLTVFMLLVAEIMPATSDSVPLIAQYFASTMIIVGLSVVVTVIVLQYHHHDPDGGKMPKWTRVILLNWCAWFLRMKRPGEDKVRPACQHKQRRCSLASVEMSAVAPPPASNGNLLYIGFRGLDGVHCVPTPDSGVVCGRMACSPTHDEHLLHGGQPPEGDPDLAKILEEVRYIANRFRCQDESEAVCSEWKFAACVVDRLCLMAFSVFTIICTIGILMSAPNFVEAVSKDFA

T. californica nAChR [3] = biological target: T1, T. californica nAChR; assay type: binding, Torpedo californica; settings: Torpedo nAChR, from two-site IC50 values
5-HT3AB receptor = biological target: T3, 5-HT3AB receptor (Homo sapiens, UniProt O95264+P46098); experiment: Current recording on 5-HT3 receptors in Xenopus oocytes; assay type: cell-based; settings: concentrations up to 10 μM
T3 sequence (P46098 24-478): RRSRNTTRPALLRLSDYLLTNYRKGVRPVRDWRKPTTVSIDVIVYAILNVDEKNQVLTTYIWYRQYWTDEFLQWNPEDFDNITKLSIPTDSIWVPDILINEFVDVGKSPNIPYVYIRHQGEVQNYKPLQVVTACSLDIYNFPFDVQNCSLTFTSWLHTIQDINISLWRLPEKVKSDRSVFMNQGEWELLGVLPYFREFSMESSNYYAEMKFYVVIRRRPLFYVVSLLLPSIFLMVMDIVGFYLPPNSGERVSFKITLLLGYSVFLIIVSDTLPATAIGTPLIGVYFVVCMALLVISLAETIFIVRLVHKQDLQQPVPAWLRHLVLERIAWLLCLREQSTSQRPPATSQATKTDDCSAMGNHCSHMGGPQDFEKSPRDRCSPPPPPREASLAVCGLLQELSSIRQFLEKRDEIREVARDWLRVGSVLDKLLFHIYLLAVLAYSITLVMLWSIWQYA
T3 sequence (O95264 22-441): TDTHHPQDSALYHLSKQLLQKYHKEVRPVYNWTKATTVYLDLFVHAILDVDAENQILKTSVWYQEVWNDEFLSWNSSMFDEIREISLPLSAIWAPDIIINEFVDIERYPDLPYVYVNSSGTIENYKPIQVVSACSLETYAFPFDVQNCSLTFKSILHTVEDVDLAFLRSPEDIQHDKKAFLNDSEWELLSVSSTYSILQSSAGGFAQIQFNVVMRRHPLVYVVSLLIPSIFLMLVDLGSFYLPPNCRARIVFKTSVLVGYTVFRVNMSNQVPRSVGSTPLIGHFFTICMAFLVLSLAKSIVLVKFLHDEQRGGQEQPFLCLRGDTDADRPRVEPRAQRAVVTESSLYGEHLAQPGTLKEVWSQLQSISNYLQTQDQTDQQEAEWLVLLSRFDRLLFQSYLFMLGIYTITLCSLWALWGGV
Method in brief: (§1)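 Human 5-HT3A (with 5-HT3B for the heteromer) subunit cRNA was transcribed in vitro from cDNA and injected into Xenopus oocytes. Currents were recorded 1–4 days after injection.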

GABAA receptor α2β3γ2 = GABAA receptor α2β3γ2 (Rattus norvegicus, UniProt P18508+P23576+P63079); experiment: Two-electrode voltage clamp on recombinant GABAA receptors in Xenopus oocytes; assay type: cell-based; settings: up to 10 μM
Chain of GABAA receptor α2β3γ2 (P23576 29-451): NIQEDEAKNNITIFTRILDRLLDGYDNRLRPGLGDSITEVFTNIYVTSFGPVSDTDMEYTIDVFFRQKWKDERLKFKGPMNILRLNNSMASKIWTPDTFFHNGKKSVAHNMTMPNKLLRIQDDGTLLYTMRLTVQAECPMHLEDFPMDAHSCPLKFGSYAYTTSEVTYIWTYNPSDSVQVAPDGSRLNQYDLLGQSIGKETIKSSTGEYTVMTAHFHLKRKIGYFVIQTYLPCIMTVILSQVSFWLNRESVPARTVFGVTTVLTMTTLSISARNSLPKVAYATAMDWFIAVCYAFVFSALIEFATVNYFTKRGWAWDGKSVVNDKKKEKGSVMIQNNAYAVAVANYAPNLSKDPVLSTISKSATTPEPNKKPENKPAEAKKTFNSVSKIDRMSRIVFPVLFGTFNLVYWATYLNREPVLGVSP
Chain of GABAA receptor α2β3γ2 (P63079 26-473): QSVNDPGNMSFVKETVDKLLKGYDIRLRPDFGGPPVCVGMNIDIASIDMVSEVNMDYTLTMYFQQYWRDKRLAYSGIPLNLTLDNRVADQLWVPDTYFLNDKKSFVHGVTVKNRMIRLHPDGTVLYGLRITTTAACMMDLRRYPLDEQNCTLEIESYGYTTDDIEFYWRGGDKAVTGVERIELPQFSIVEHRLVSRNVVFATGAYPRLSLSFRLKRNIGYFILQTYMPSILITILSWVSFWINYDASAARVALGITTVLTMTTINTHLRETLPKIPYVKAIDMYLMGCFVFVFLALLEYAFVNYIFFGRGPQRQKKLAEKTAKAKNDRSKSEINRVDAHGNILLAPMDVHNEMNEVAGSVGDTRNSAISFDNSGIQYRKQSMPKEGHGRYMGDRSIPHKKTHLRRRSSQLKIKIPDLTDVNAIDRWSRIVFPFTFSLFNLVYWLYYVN
Chain of GABAA receptor α2β3γ2 (P18508 39-466): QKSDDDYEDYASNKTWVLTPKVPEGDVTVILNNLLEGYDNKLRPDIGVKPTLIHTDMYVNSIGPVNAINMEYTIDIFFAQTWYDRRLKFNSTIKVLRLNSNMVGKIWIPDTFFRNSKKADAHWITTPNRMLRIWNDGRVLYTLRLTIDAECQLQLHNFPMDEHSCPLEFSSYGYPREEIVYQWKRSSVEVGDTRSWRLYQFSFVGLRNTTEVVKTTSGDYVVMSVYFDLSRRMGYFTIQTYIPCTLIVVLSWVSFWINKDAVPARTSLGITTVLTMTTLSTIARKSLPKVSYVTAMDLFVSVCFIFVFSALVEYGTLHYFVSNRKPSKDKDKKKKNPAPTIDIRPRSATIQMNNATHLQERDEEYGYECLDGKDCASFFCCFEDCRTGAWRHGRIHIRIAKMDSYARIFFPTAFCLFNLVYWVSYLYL

[4] = biological target: human muscle-type nAChR, adult form (α1β1ϵδ) (Homo sapiens, UniProt P02708+P11230+Q04844+Q07001); assay type: cell-based; settings: human muscle-type nAChR in oocytes; washing for 2 min
Method in brief: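 Human α1, β1, δ and ε (adult) or γ (fetal) subunit cDNAs were injected into the oocyte nucleus, and two-electrode voltage clamp was run 2–3 days later. Cells received 5 s pulses of 5 μM ACh every 2 min. After stabilization, the test compound was applied at varied concentrations for at least 1 min, the ACh response was retested, and recovery was followed over several minutes.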

GABAA receptor α1β3γ2 = GABAA receptor α1β3γ2 (Rattus norvegicus, UniProt P18508+P62813+P63079); experiment: Two-electrode voltage clamp on recombinant GABAA receptors in Xenopus oocytes; assay type: cell-based; settings: up to 100 μM
Chain of GABAA receptor α1β3γ2 (P62813 28-455): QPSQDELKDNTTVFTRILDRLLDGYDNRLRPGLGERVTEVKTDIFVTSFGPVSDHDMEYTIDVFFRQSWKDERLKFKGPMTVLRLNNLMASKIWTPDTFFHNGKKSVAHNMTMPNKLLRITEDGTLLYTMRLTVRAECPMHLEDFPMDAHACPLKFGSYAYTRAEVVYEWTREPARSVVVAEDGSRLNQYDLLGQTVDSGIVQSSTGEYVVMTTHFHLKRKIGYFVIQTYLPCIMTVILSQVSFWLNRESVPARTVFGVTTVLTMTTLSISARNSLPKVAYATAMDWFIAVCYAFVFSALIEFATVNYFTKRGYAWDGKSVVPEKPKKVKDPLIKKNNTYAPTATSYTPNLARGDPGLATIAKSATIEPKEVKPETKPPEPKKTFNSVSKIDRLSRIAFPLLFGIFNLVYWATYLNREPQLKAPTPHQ
Chain of GABAA receptor α1β3γ2 (P63079 26-473): as the sequence (P63079 26-473) above
Chain of GABAA receptor α1β3γ2 (P18508 39-466): as the sequence (P18508 39-466) above

5-HT3A receptor = biological target: T4, 5-HT3A receptor (Homo sapiens, UniProt P46098); experiment: Current recording on 5-HT3 receptors in Xenopus oocytes; assay type: cell-based; settings: concentrations up to 10 μM
T4 sequence (P46098 24-478): T3 sequence (P46098 24-478)
Method in brief: as §1

[5] = tested on: adult male mice of BALB/c line; experiment: Lethal effect of azemiopsin on mice; assay type: in vivo, mouse; settings: intraperitoneal injection, solution in water, doses 2–10 mg/kg
Method in brief: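 Adult male BALB/c mice (18–22 g) were kept on a 12/12-h light/dark cycle with food and water ad libitum. The test compound, dissolved in water, was given intraperitoneally at 2, 2.7, 4, 8 and 10 mg/kg body weight.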

Human α7 nAChR [6] = biological target: T2, Human α7 nAChR; settings: read-out: IC50, inhibition of α-bungarotoxin binding
L. stagnalis AChBP = L. stagnalis AChBP (Lymnaea stagnalis, UniProt P58154); settings: read-out: IC50, inhibition of α-bungarotoxin binding
Chain of L. stagnalis AChBP (P58154 20-229): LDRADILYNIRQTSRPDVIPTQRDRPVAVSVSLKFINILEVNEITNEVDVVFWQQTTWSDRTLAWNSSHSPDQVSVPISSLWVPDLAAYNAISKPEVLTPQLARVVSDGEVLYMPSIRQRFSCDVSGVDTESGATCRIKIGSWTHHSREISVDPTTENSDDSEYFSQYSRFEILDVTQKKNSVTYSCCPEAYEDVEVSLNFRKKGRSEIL

A. californica AChBP = biological target: T5, A. californica AChBP (Aplysia californica, UniProt Q8WSF8); settings: read-out: IC50, inhibition of α-bungarotoxin binding
T5 sequence (Q8WSF8 18-236 limits assumed): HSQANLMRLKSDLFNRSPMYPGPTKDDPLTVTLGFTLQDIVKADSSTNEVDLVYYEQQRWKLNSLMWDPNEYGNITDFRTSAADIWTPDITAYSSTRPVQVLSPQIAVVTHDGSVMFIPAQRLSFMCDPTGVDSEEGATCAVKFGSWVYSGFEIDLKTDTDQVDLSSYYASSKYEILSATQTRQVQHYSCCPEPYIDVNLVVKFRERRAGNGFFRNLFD

T1 sequence (P02710 25-461): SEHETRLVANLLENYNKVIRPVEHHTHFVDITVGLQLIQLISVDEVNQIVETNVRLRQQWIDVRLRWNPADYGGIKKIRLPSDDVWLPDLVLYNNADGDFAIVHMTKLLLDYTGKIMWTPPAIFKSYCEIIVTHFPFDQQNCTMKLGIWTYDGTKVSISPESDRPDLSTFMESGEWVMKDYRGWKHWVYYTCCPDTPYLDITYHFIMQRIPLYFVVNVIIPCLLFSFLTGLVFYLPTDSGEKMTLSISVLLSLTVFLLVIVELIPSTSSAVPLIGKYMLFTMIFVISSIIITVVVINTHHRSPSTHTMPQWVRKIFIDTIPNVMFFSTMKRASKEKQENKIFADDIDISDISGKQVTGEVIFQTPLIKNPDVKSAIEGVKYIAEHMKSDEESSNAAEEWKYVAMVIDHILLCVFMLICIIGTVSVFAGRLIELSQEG
T1 sequence (P02712 25-493 partner): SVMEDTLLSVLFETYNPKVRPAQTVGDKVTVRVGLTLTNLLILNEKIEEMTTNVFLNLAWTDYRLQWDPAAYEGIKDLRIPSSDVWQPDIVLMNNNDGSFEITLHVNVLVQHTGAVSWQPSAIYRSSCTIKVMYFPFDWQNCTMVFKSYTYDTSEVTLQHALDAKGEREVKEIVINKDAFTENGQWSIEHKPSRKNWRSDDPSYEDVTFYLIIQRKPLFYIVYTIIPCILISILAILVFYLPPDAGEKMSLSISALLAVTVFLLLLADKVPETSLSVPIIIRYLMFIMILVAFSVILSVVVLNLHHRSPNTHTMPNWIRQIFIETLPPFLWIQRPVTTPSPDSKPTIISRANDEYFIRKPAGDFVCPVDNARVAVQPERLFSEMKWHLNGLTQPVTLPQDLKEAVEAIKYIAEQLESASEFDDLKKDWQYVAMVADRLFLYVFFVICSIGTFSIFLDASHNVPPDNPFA
T1 sequence (P02714 18-506): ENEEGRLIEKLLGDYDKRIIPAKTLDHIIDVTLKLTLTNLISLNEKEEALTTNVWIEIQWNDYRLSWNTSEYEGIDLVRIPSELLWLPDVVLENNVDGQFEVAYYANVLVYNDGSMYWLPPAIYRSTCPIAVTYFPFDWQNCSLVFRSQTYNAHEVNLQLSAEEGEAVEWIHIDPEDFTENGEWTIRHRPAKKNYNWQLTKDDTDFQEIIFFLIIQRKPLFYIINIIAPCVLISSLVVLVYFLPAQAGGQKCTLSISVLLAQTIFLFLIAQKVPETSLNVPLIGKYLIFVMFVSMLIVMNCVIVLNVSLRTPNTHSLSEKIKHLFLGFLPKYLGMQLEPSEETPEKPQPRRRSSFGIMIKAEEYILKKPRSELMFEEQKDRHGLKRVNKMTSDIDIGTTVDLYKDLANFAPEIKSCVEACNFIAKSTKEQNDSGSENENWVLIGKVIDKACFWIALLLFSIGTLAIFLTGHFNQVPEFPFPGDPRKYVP
T1 sequence (P02718 22-522): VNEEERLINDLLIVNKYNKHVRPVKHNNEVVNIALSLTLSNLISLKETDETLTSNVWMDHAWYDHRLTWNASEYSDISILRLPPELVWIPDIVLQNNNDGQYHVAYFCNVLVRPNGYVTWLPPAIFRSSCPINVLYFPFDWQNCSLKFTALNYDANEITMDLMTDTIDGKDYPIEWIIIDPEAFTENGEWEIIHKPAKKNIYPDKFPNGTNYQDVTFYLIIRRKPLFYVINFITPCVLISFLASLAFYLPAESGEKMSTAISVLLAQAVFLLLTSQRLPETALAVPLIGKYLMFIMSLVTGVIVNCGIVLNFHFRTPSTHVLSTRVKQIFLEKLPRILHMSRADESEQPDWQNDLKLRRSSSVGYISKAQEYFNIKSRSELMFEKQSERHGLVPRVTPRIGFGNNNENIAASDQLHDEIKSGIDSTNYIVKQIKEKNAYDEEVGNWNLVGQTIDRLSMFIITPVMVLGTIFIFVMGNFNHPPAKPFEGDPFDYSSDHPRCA

Substance: Neurotoxin II Naja oxiana
- IC50 (T. californica nAChR [1]): 3 nM
- IC50 (Human α7 nAChR [2]): > 4000 nM

Substance: DNWWPKPPHQGPRPPRPRPKP [Azemiopsin]
- difference in the affinity between the two binding sites (α1/γ and α1/δ) (T. californica nAChR [3]): 27 fold
- effect at 5-HT3AB receptors (5-HT3AB receptor): no effects
- effect on GABAA receptor currents (GABAA receptor α2β3γ2): no significant effects
- recovery of the ACh response after washing out the toxin [4]: complete recovery
- effect on GABAA receptor currents (GABAA receptor α1β3γ2): no significant effects
- effect at 5-HT3A receptors (5-HT3A receptor): no effects
- LD50 [5]: 2.6 ± 0.3 mg/kg

Substance: α-Cobratoxin
- IC50 (Human α7 nAChR [6]): 105 ± 10 nM
- IC50 (L. stagnalis AChBP): 2 ± 0.2 nM
- IC50 (A. californica AChBP): 58 ± 2 nM
